Published values gathered from unrelated publications.
Lines come from different studies, so protocols differ.
Cell line: PC-3
Read-out: cell growth or viability
Method: MTT

Cc1nc(N(C)c2ccc3c(c2)/C(=C/c2ccccc2Cl)C(=O)N3C)c2ccccc2n1
IC50: 23.7 µM

CCCOc1nc(-c2cccc(O)c2)cc(-c2cc3ccccc3nc2N2CCOCC2)c1C#N
IC50 (72 h): 0.155 µM

Cc1nc(Nc2ccc3c(c2)/C(=C/c2ccccc2C)C(=O)N3)c2ccccc2n1
IC50: 26.7 µM

[NH2][Pt]([NH2])([Cl])[Cl]
IC50: 8.3 µM

COc1cccc2c1C(=O)c1c(O)c3c(c(O)c1C2=O)C[C@@](O)(C(=O)CO)C[C@@H]3O[C@H]1C[C@H](N)[C@H](O)[C@H](C)O1
IC50 (72 h): 0.61 µM

COc1ccc(-c2cc(-c3cc(OC)ccc3OC)c3c(=O)[nH]c(=O)[nH]c3n2)cc1
IC50 (48 h): 19.1 µM

Nc1n[nH]c2nc(-c3cccc(O)c3)cc(-c3cc4ccccc4nc3N3CCOCC3)c12
IC50 (72 h): 0.0564 µM

COc1cc2ncnc(N(C)c3ccc4c(c3)/C(=C/c3cccc(Cl)c3)C(=O)N4C)c2cc1OC
IC50: 5.5 µM

COc1ccc(-c2cc(-c3ccc(C)cc3)nc3c2c(=O)n(C)c(=O)n3C)cc1OC
IC50 (48 h): 38.9 µM

CCOc1nc(-c2cccc(O)c2)cc(-c2cc3ccccc3nc2N2CCOCC2)c1C#N
IC50 (72 h): 0.118 µM

Cc1ccc(-c2cc(-c3c(Cl)cccc3Cl)c3c(=O)[nH]c(=O)[nH]c3n2)cc1
IC50 (48 h): 48.9 µM

Cc1nc(Nc2ccc3c(c2)CC(=O)N3)c2ccccc2n1
IC50: 20.6 µM

Cc1ccc(-c2cc(-c3c(Cl)cccc3Cl)c3c(=O)n(C)c(=O)n(C)c3n2)cc1
IC50 (48 h): 9.89 µM

CCOc1nc(-c2cccc(O)c2)cc(-c2cc3cc(Cl)ccc3nc2N2CCOCC2)c1C#N
IC50 (72 h): 0.174 µM
